# Reference: ChEMBL document CHEMBL1146838, “4-Hydroxy-3-methyl-6-phenylbenzofuran-2-carboxylic acid ethyl ester derivatives as potent anti-tumor agents” (Bioorg Med Chem Lett, 2004)
# System: WI-38 VA13
# Test: Cytotoxicity against VA13 cell line; Expressed as effective concentration
# Type: functional, cell-based
# Conditions: Homo sapiens
# Procedure, shortened: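 Human tumorigenic VA13 cells grown in MEM-E with penicillin/streptomycin and 10% fetal calf serum, seeded at 1.5–3.0×10³ cells/well, cultured 2–3 days. Compounds in DMSO (final <0.5%) added for 24 h, then washed out and cells cultured a further 3 days in fresh medium. XTT with phenazine methosulfate added for 2.5 h, OD450 read. Viability computed relative to untreated and cell-free blanks; EC50 taken from dose–response curve.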
row,Structure (SMILES),EC50 [µg/mL]
1,COc1ccc(C(=O)c2oc3cc(-c4ccccc4)cc(O)c3c2C)cc1,0.28
2,Cc1c(C(=O)NCCc2ccccn2)oc2cc(-c3ccccc3)cc(O)c12,1.5
3,COc1ccc(CCOC(=O)c2oc3cc(-c4ccccc4)cc(O)c3c2C)cc1,0.02
4,CC(=O)c1oc2cc(-c3ccccc3)cc(O)c2c1C,0.08
5,COc1ccc(OC)c(C(=O)c2oc3cc(-c4ccccc4)cc(O)c3c2C)c1,0.09
6,CCOC(=O)c1oc2cc(-c3ccccc3)cc(O)c2c1C,0.04
7,CCC(=O)c1oc2cc(-c3ccccc3)cc(O)c2c1C,0.27
8,Cc1c(C(=O)c2cnc3ccccc3c2)oc2cc(-c3ccccc3)cc(O)c12,> 4
9,Cc1c(C(=O)c2cccs2)oc2cc(-c3ccccc3)cc(O)c12,2
10,Cc1c(C(=O)c2ccccc2)oc2cc(-c3ccccc3)cc(O)c12,0.6
11,Cc1c(C(=O)c2nccs2)oc2cc(-c3ccccc3)cc(O)c12,0.4
12,CCCC(=O)c1oc2cc(-c3ccccc3)cc(O)c2c1C,0.59
13,Cc1c(C(=O)c2cccc(OC(C)C)c2)oc2cc(-c3ccccc3)cc(O)c12,0.35
14,Cc1c(C(=O)Cc2ccccc2)oc2cc(-c3ccccc3)cc(O)c12,> 4
15,COc1ccc(C(=O)c2oc3cc(-c4ccccc4)cc(O)c3c2C)cc1OC,0.45
16,Cc1c(C(=O)CCc2ccccc2)oc2cc(-c3ccccc3)cc(O)c12,> 4
17,Cc1c(C(=O)O)oc2cc(-c3ccccc3)cc(O)c12,> 4
18,Cc1c(C(=O)c2ccc(N(C)C)cc2)oc2cc(-c3ccccc3)cc(O)c12,> 4
19,COc1ccc(C(=O)c2oc3cc(-c4ccccc4)cc(O)c3c2C)c(C(F)(F)F)c1,0.4
20,Cc1c(C(=O)C(C)(C)C)oc2cc(-c3ccccc3)cc(O)c12,0.41

row,Structure (SMILES),EC50 [µg/mL]
1,Cc1c(C(=O)c2ccccc2-c2ccccc2)oc2cc(-c3ccccc3)cc(O)c12,0.1
2,Cc1c(C(=O)C(C)C)oc2cc(-c3ccccc3)cc(O)c12,0.41
3,Cc1c(C(=O)c2ccccn2)oc2cc(-c3ccccc3)cc(O)c12,0.6
4,Cc1ncsc1CCOC(=O)c1oc2cc(-c3ccccc3)cc(O)c2c1C,0.055
5,COCc1ccccc1C(=O)c1oc2cc(-c3ccccc3)cc(O)c2c1C,0.1
6,COc1ccc(C(=O)c2oc3cc(-c4ccccc4)cc(O)c3c2C)c(OC)c1,0.04
7,Cc1c(C(=O)C2CCCCC2)oc2cc(-c3ccccc3)cc(O)c12,0.45
8,COc1ccc(CCOC(=O)c2oc3cc(-c4ccccc4)cc(O)c3c2C)cc1OC,0.021
9,COc1ccccc1C(=O)c1oc2cc(-c3ccccc3)cc(O)c2c1C,0.09
10,Cc1c(C(=O)c2cccc(CN(C)C)c2)oc2cc(-c3ccccc3)cc(O)c12,0.09
11,Cc1c(C(=O)c2ccc(F)c(F)c2)oc2cc(-c3ccccc3)cc(O)c12,0.4
12,Cc1c(C(=O)c2cccc(C(F)(F)F)c2)oc2cc(-c3ccccc3)cc(O)c12,> 4
13,Cc1c(C(=O)c2cncnc2)oc2cc(-c3ccccc3)cc(O)c12,0.7
14,CCCCC(=O)c1oc2cc(-c3ccccc3)cc(O)c2c1C,2
15,Cc1c(C(=O)c2ccc(Oc3ccccc3)cc2)oc2cc(-c3ccccc3)cc(O)c12,> 4
16,Cc1c(C(=O)c2ccc(CN(C)C)cc2)oc2cc(-c3ccccc3)cc(O)c12,> 4
17,COc1cc(C(F)(F)F)ccc1C(=O)c1oc2cc(-c3ccccc3)cc(O)c2c1C,0.26
18,Cc1c(C(=O)OC(C)C)oc2cc(-c3ccccc3)cc(O)c12,0.06
19,CCc1ccc(C(=O)c2oc3cc(-c4ccccc4)cc(O)c3c2C)cc1,> 4
